Source: ChEMBL document CHEMBL1143304, “Isolation, structure and biological activity of phomafungin, a cyclic lipodepsipeptide from a widespread tropical Phoma sp” (Bioorg Med Chem, 2009)
pIC50: −log10 of the molar value. In brackets after ≈: the same amount, converted by molar mass. Activity calls are given as the source filed them. The calls are words filed in the database; no cut-off is given here. Where a SMILES comes first, the peptide text is derived from it. [ ]: non-standard residue; d: D form. The star is where a group is joined. X1 = CCCCCCCCCCCCC(C)C(O)CC(=O)*; hSer = N[C@@H](CCO)C(=O)O

What was measured:
[1] = Half life in Candida albicans MY1055 infected iv dosed DBA/2 mouse; type: ADME, organism-based; details: in vivo
[2] = test system: Aspergillus fumigatus; assay: Antimicrobial activity against Aspergillus fumigatus MF5668 in presence of 50% human serum after 48 hrs by broth macrodilution method; type: functional; details: for MIC: read-out: MIC100
[3] = test system: Mus musculus; assay: Toxicity in Candida albicans MY1055 infected DBA/2 mouse assessed as mouse mortality at 25 mg/kg, ip administered twice daily for 2 days; type: organism-based; set-up: dose 25 mg/kg, route intraperitoneal; details: in vivo, 48 h
In short: (§1)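 DBA/2 mice, five per group, were infected i.v. via lateral tail vein with 2.51 × 10^4 CFU/mouse. Sodium salt in water was given IP twice daily at 50, 25, 12.5, 5 or 2.5 mg/kg. Kidneys were homogenized in saline, serially diluted and plated on SDA (35 °C, 30–48 h). CFU/g were compared with sham-treated mice by paired two-tailed t-test.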

[4] = Toxicity against human PC3 cells; type: cell-based, PC-3
[5] = test system: Candida albicans; assay: Antimicrobial activity against Candida albicans MY1055 infected DBA/2 mouse at <5 mg/kg, ip administered twice daily for 2 days; type: functional, organism-based; in short: as §1
[6] = test system: Staphylococcus aureus; assay: Antimicrobial activity against Staphylococcus aureus MB2865 […] by broth macrodilution method; type: functional; details: read-out: MIC100
[7] = test system: Mus musculus; assay: Toxicity in Candida albicans MY1055 infected DBA/2 mouse assessed as mouse mortality at 12.5 mg/kg, ip administered twice daily for 2 days; type: organism-based; set-up: dose 12.5 mg/kg, route intraperitoneal; details: in vivo, 48 h; in short: as §1
[8] = test system: Trichophyton mentagrophytes; assay: Antimicrobial activity against Trichophyton mentagrophytes MF7004 after 96 hrs by broth macrodilution method; type: functional; details: for MIC: read-out: MIC100
[9] = Toxicity against human GTL16 cells; type: cell-based, GTL 16
[10] = Toxicity against human HCT116 cells; type: cell-based, HCT-116
[11] = test system: Mus musculus; assay: Toxicity in Candida albicans MY1055 infected DBA/2 mouse assessed as mouse mortality at <5 mg/kg, ip administered twice daily for 2 days; type: organism-based; details: in vivo, 48 h; in short: as §1
[12] = Clearance in Candida albicans MY1055 infected iv dosed DBA/2 mouse; type: ADME, organism-based; details: in vivo
[13] = test system: Candida tropicalis; assay: Antimicrobial activity against Candida tropicalis MY1012 after 24 hrs by broth macrodilution method; type: functional; details: for MIC: read-out: MIC100
In short: (§2)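 Broth MIC: inoculum 10^5 CFU/ml, incubated at 37 °C with 2-fold serial dilutions of compound in growth medium. MIC was the lowest concentration preventing visible growth.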

[14] = test system: Candida albicans; assay: Antimicrobial activity against Candida albicans MY1055 after 24 hrs by broth macrodilution method; type: functional; details: for MIC: read-out: MIC100; in short: as §2
[15] = Toxicity against human HEL cells; type: cell-based
[16] = test system: Candida parapsilosis; assay: Antimicrobial activity against Candida parapsilosis ATCC 22019 […] by broth macrodilution method; type: functional; details: Lodderomyces parapsilosis, read-out: MIC100
[17] = test system: Mus musculus; assay: Toxicity in Candida albicans MY1055 infected DBA/2 mouse assessed as mouse mortality at 50 mg/kg, ip administered twice daily for 2 days; type: organism-based; set-up: dose 50 mg/kg, route intraperitoneal; details: in vivo, 48 h; in short: as §1
[18] = test system: Mus musculus; assay: Dose normalized AUC in Candida albicans MY1055 infected iv dosed DBA/2 mouse; type: ADME, organism-based; details: in vivo
[19] = test system: Candida albicans; assay: Antimicrobial activity against Candida albicans MY1055 infected DBA/2 mouse at <5 mg/kg, […] administered twice daily for 2 days; type: functional, organism-based
[20] = test system: Nakaseomyces glabratus; assay: Antimicrobial activity against Candida glabrata MY1381 […] by broth macrodilution method; type: functional; details: for MIC: read-out: MIC100
[21] = test system: Clavispora lusitaniae; assay: Antimicrobial activity against Candida lusitaniae MY1396 after 24 hrs by broth macrodilution method; type: functional; details: for MIC: read-out: MIC100; in short: as §2
[22] = test system: Aspergillus fumigatus; assay: Antimicrobial activity against Aspergillus fumigatus MF5668 after 48 hrs by broth macrodilution method; type: functional; details: for MIC: read-out: MIC100; in short: as §2
[23] = test system: Pichia kudriavzevii; assay: Antimicrobial activity against Candida krusei ATCC 6258 […] by broth macrodilution method; type: functional; details: for MIC: read-out: MIC100
[24] = test system: Candida albicans; assay: Antimicrobial activity against Candida albicans MY1055 after 24 hrs in presence of 50% mouse serum by broth macrodilution method; type: functional; details: MY1055, 24 h; for MIC: read-out: MIC100
[25] = test system: Candida albicans; assay: Antimicrobial activity against Candida albicans MY1055 at 32 ug/mL after 24 hrs by broth macrodilution method; type: functional, organism-based
[26] = test system: Candida albicans; assay: Antimicrobial activity against Candida albicans MY1055 infected DBA/2 mouse administered twice daily for 2 days; type: functional, organism-based
In short: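 DBA/2 mice (5 per group) were infected i.v. via lateral tail vein with 2.51 × 10^4 CFU per mouse. The sodium salt in water was given IP twice daily at 50, 25, 12.5, 5 or 2.5 mg/kg. Mortality and health were followed for 4 days. Kidney homogenates were plated on SDA (35 °C, 30–48 h). CFU/g kidney was compared with sham-treated controls by paired two-tailed t-test.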

Row | Structure (SMILES) | MIC [2] | MIC [6] | Activity [7] | MIC80 [8] | MIC [8] | MIC [13] | MIC [14] | MIC [16] | MIC80 [20] | MIC [20] | MIC [21] | MIC [22] | MIC [23] | MIC [24] | other results
1 | CCCCCCCCCCCCC(C)C1CC(=O)N[C@@H](C)C(=O)NC(CCO)C(=O)N[C@@H](CCC(=O)O)C(=O)NCC(=O)N[C@@H](CO)C(=O)N[C@H](CC(N)=O)C(=O)N[C@H]([C@H](C)O)C(=O)NC(CCO)C(=O)O1 (some centres undefined) [PHOMAFUNGIN] | > 32 µg/mL | > 32 µg/mL | Toxic | 1 µg/mL (≈ 0.971 µM) | 2 µg/mL (≈ 1.94 µM) | > 32 µg/mL | 4 µg/mL (≈ 3.88 µM) | 4 µg/mL (≈ 3.88 µM) | 4 µg/mL (≈ 3.88 µM) | 8 µg/mL (≈ 7.77 µM) | 4 µg/mL (≈ 3.88 µM) | 4 µg/mL (≈ 3.88 µM) | 4 µg/mL (≈ 3.88 µM) | > 32 µg/mL | half-life [1]: 1.8 h; Activity [3]: Toxic; pIC50 [4]: 4.72; Activity [5]: inactive; pIC50 [9]: 4.59; pIC50 [10]: 4.70; Activity [11]: Non-toxic; clearance [12]: 6.15 mL/min/kg; pIC50 [15]: 4.81; Activity [17]: Toxic; AUC [18]: 2.64 µM; Activity [19]: inactive
2 | CC[C@H](C)C[C@H](C)CCCCCCCCC(=O)N[C@H]1C[C@@H](O)[C@@H](NCCN)NC(=O)[C@@H]2[C@@H](O)CCN2C(=O)[C@H]([C@H](O)CCN)NC(=O)[C@H]([C@H](O)[C@@H](O)c2ccc(O)cc2)NC(=O)[C@@H]2C[C@@H](O)CN2C(=O)[C@H]([C@@H](C)O)NC1=O [CASPOFUNGIN] | > 32 µg/mL | 32 µg/mL (≈ 29.3 µM) |  | 0.03 µg/mL (≈ 0.0274 µM) | 32 µg/mL (≈ 29.3 µM) | 0.125 µg/mL (≈ 0.114 µM) | 0.125 µg/mL (≈ 0.114 µM) | 0.5 µg/mL (≈ 0.457 µM) | < 0.03 µg/mL | 0.125 µg/mL (≈ 0.114 µM) | 0.125 µg/mL (≈ 0.114 µM) | > 32 µg/mL | 1 µg/mL (≈ 0.915 µM) | 0.25 µg/mL | MIC80 [2]: 0.06 µg/mL; MIC80 [13]: < 0.03 µg/mL; MIC80 [14]: < 0.03 µg/mL; MIC80 [21]: < 0.03 µg/mL; MIC80 [22]: < 0.03 µg/mL; MIC80 [23]: 0.25 µg/mL (≈ 0.229 µM); MIC80 [24]: 0.125 µg/mL
3 | CCCCCCCCCCCCC(C)C(O)CC(=O)N[C@@H](C)C(=O)N[C@@H](CCO)C(=O)N[C@@H](CCC(=O)O)C(=O)NCC(=O)N[C@@H](CO)C(=O)N[C@@H](CC(N)=O)C(=O)N[C@H](C(=O)N[C@@H](CCO)C(=O)O)[C@@H](C)O (some centres undefined) (X1-A[hSer]EGSNT[hSer]-OH) |  |  | Non-toxic |  |  |  |  |  |  |  |  |  |  |  | Activity [25]: inactive; Activity [26]: inactive
